Results taken from ChEMBL document CHEMBL4831540, “Discovery of Aficamten (CK-274), a Next-Generation Cardiac Myosin Inhibitor for the Treatment of Hypertrophic Cardiomyopathy” (J Med Chem, 2021).
Converted amounts (≈) assume the structure as drawn.

Assays:
[1] = Inhibition of full-length myosin ATPase activity in bovine cardiac myofibrils; assay type: subcellular, Bos taurus, Heart
In short: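 Bovine cardiac myofibril ATPase assay run at a calcium level giving 75% of maximal activity.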

[2] = AUC (0 to t) in Sprague-Dawley rat at 2 mg/kg, po; assay type: ADME, organism-based; parameters: dose 2 mg/kg; details: in vivo
In short: (§1)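 Multi-species PK study in male animals, n = 3 per group (dog IV arm n = 2). Iv and oral dosing with plasma concentration–time profiles yielding Cmax, tmax, AUC0–t, CL, Vss, t1/2 and F.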

[3] = Volume of distribution at steady state in Sprague-Dawley rat at 1 mg/kg, iv; assay type: ADME, organism-based; details: in vivo, read-out: Vdss
In short: (§2)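 Single iv or oral doses in male animals, 3 per group except dog iv (2 animals). Plasma concentration–time profiles gave Cmax, tmax, AUC0–t, clearance, steady-state volume of distribution, half-life and bioavailability.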

[4] = Cmax in Sprague-Dawley rat at 8 mg/kg, po; assay type: ADME, organism-based; parameters: route oral, dose 8 mg/kg; details: in vivo; in short: as §1
[5] = AUC (0 to t) in mouse at 1 mg/kg, po; assay type: ADME, organism-based; parameters: dose 1 mg/kg; details: in vivo; in short: as §1
[6] = Oral bioavailability in mouse at 1 mg/kg; assay type: ADME, organism-based; details: in vivo; in short: as §2
[7] = Volume of distribution at steady state in Beagle dog at 1 mg/kg, iv; assay type: ADME, organism-based, Canis lupus familiaris; details: in vivo; in short: as §2
Rattus norvegicus [8] = experiment: Anti-hypertrophic cardiomyopathy in po dosed Sprague-Dawley rat assessed as reduction in fractional shortening by measuring free concentration measured upto 24 hrs by echocardiography; assay type: functional; details: time hrs <=24
In short: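 Sprague–Dawley rats received single oral doses of 0.5–4 mg/kg, with fractional shortening measured by echocardiography over 24 h. Blood was sampled at each echo time point. Plasma levels were converted to free concentrations using rat plasma protein binding, and free IC10 and IC50 were derived from the FS reduction–concentration relationship.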

Cytochrome P450 2C8 = molecular target: T1, Cytochrome P450 2C8 (Homo sapiens, UniProt P10632); experiment: Inhibition of CYP2C8 in human liver microsomes assessed as paclitaxel 6a-hydroxylation reaction incubated for 30 mins in presence of NADP by LC-MS/MS analysis; assay type: ADME
T1 sequence (P10632 whole entry): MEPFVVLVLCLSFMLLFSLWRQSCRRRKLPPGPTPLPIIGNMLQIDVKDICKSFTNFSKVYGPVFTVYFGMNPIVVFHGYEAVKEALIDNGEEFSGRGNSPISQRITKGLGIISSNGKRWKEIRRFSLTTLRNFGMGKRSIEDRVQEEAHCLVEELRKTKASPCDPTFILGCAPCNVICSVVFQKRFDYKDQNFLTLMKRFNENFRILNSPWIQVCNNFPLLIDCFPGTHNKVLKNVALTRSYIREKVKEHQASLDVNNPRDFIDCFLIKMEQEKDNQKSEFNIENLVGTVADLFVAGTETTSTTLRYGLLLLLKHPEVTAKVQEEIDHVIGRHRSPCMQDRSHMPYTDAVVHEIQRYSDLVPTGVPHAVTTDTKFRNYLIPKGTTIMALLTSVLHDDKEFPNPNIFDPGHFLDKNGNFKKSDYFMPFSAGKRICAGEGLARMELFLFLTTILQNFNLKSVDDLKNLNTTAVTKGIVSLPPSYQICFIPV

Cytochrome P450 3A4 = Cytochrome P450 3A4 (Homo sapiens, UniProt P08684); experiment: Inhibition of CYP3A4 in human liver microsomes incubated for 30 mins in presence of NADP by LC-MS/MS analysis
Chain of Cytochrome P450 3A4 (P08684 whole entry, looked up): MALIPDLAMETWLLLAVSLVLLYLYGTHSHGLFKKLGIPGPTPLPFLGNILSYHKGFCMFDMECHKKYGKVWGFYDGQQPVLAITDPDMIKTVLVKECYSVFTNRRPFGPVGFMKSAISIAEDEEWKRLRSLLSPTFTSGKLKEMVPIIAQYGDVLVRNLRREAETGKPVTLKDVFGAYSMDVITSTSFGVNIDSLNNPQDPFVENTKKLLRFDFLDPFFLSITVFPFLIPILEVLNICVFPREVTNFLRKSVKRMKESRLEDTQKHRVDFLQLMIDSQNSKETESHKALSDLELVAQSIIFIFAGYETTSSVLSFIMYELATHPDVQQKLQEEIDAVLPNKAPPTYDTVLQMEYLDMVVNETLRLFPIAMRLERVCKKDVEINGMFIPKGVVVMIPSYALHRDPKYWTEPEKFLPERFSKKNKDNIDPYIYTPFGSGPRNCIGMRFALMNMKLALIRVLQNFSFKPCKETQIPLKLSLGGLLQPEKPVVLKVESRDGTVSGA

Cytochrome P450 1A2 = molecular target: T2, Cytochrome P450 1A2 (Homo sapiens, UniProt P05177); experiment: Inhibition of CYP1A2 in human liver microsomes assessed as phenacetin O-deethylation reaction incubated for 30 mins in presence of NADP by LC-MS/MS analysis; assay type: ADME
T2 sequence (P05177 whole entry): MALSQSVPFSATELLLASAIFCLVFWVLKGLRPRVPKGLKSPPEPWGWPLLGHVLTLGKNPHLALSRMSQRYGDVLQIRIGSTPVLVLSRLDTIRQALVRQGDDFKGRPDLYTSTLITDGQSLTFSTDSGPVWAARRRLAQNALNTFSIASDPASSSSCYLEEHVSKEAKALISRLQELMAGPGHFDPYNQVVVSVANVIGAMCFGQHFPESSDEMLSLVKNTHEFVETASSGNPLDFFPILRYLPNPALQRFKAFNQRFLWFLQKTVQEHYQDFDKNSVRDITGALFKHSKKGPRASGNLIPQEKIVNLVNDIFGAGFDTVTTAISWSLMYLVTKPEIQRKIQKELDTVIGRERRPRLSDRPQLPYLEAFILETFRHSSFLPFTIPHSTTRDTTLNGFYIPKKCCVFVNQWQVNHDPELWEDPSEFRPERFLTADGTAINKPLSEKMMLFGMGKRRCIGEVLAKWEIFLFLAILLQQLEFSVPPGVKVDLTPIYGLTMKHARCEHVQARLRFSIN

[9] = Half life in Sprague-Dawley rat at 1 mg/kg, iv; assay type: ADME, organism-based; details: in vivo
In short: (§3)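 Rat PK with iv and po administration at 1 mg/kg. Clearance and half-life came from the iv arm, and bioavailability from the iv/po comparison.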

[10] = Cmax in cynomolgus monkey at 1 mg/kg, po; assay type: ADME, organism-based, Macaca fascicularis; parameters: route oral, dose 1 mg/kg; details: in vivo; in short: as §1
[11] = Plasma protein binding in rat plasma assessed as unbound concentration at 5 uM incubated for 6 hrs by HPLC analysis; assay type: ADME, cell-free
[12] = Tmax in Sprague-Dawley rat at 2 mg/kg, po; assay type: ADME, organism-based; details: in vivo; in short: as §2
[13] = Plasma protein binding in human assessed as unbound fraction; assay type: ADME, cell-free
[14] = Cmax in Sprague-Dawley rat at 3 mg/kg, po; assay type: ADME, organism-based; parameters: route oral, dose 3 mg/kg; details: in vivo
Rattus norvegicus [15] = experiment: Anti-hypertrophic cardiomyopathy in po dosed Sprague-Dawley rat assessed as reduction in fractional shortening measured upto 24 hrs by echocardiography; assay type: functional, organism-based
In short: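 Normal Sprague–Dawley rats were given single oral doses of 0.5–4 mg/kg. Left ventricular dimensions and fractional shortening were measured by echocardiography at selected time points over 24 h, relative to vehicle treatment.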

[16] = AUC (0 to t) in Sprague-Dawley rat at 8 mg/kg, po; assay type: ADME, organism-based; parameters: dose 8 mg/kg; details: in vivo; in short: as §1
[17] = Oral bioavailability in Beagle dog at 1 mg/kg; assay type: ADME, organism-based, Canis lupus familiaris; details: in vivo; in short: as §1
[18] = Half life in mouse at 0.5 mg/kg, iv; assay type: ADME, organism-based; details: in vivo; in short: as §1
[19] = Clearance in Sprague-Dawley rat at 1 mg/kg, iv; assay type: ADME, organism-based; details: in vivo; in short: as §3
[20] = Volume of distribution at steady state in cynomolgus monkey at 1 mg/kg, iv; assay type: ADME, organism-based, Macaca fascicularis; details: in vivo, read-out: Vdss; in short: as §2
[21] = Solubility of the compound at pH 6.8 by shake flask method; assay type: physicochemical; details: buffer
In short: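 Shake-flask solubility at pH 6.8; solid form not characterized.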

[22] = Oral bioavailability in cynomolgus monkey at 1 mg/kg; assay type: ADME, organism-based, Macaca fascicularis; details: in vivo; in short: as §2

With `CCc1nc(-c2ccc3c(c2)CC[C@H]3NC(=O)c2cnn(C)c2)no1` [AFICAMTEN] the IC50 [1] was 1400 nM, the AUC(0-t) [2] was 9450 ng·h/mL and the Vd [3] was 0.53 L/kg. It also gave a Cmax [4] of 8440 ng/mL, an AUC(0-t) [5] of 1830 ng·h/mL and a bioavailability [6] of 98%. It also gave a Vd [7] of 10.5 L/kg, an IC10 (Rattus norvegicus [8]) of 14.4 nM and an IC50 (Cytochrome P450 2C8) of over 100000 nM. For the same compound, the IC50 (Cytochrome P450 3A4) was over 100000 nM, the IC50 (Cytochrome P450 1A2) was over 100000 nM and the half-life [9] was 3 h. The Cmax [10] was 65 ng/mL, the fraction unbound at 6 h, 5 µM [11] was 0.018 and the Tmax [12] was 0.92 h. For the same compound, the fraction unbound [13] was 0.095, the Cmax [14] was 3170 ng/mL and the IC10 (Rattus norvegicus [15]; Rattus norvegicus, Sprague-Dawley, 24 h) was 800 nM. For the same compound, the IC50 (Rattus norvegicus [15]; time hrs <=24) was 7900 nM, the AUC(0-t) [16] was 53700 ng·h/mL and the bioavailability [17] was 45%. It also gave a half-life [18] of 4.5 h, a clearance [19] of 2.1 mL/min/kg and a Vd [20] of 7.76 L/kg. For the same compound, the solubility thermodynamic [21] was 97 µM (≈ 32.7 µg/mL) and the bioavailability [22] was 41%.
